# CYP2C19 activ = cytochrome P450 2C19 (human) activation; P33261; recombinant CYP2C19, luciferin-H EGE luminescence; active compounds read high; 0 = fully inhibited enzyme, 1 = untreated enzyme; activation factor at 5 µM; 96,000 tested, under 10 active; AID 1025;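 active means activation factor of at least 2 at 5 µM in the primary screen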;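 further: 0 = wells with 2.5 mM tranylcypromine and 1 = vehicle-only wells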
# Target sequence (P33261 whole entry, looked up): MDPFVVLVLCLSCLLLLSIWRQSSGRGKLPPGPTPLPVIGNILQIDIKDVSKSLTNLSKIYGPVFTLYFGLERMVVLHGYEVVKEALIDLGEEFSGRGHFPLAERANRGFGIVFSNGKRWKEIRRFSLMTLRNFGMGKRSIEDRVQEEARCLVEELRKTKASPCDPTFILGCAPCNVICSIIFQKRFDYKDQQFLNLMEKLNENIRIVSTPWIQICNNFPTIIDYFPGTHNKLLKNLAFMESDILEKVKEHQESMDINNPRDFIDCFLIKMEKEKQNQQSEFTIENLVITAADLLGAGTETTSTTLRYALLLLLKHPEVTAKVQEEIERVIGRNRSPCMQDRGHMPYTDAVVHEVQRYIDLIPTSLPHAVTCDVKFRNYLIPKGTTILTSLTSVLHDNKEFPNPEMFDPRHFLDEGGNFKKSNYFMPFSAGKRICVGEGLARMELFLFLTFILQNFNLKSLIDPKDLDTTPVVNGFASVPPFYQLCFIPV
# HIV Rev-RRE inh = HIV Rev-RRE protein-RNA interaction inhibition. 97,000 tested, 0.79% active. Rev peptide-RRE RNA binding, FRET. inhibition, % at 8 µM. P05866;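 active means inhibition above the screen-wide mean plus 3 SD, cut at about 35% in these data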;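 further: 0% = median DMSO wells and 100% = median Neomycin B control wells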
# Target sequence (P05866 whole entry, looked up): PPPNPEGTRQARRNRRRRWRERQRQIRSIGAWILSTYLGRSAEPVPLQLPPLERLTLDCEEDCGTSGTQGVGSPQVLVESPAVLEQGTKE
#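 Test system – labelled RRE RNA duplex and labelled Rev peptide · Signal – fluorescein-to-Cy5 FRET, 480 nm excitation · Evaluation – % inhibition of FRET ratio versus controls · Benchmarks – DMSO low control, neomycin B high control · Incubation – 5 min RNA-compound premix plus 15 min binding step, 25 °C · Medium – HEPES pH 7.5 salt buffer with EDTA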
# CYP2C19 inh = human CYP2C19 inhibition | 96,000 tested, 21% active | inhibition, % at 5 µM | AID 778 | P33261 | CYP2C19 Supersomes, luciferin-H EGE luminescence, 30 min;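 active means CYP2C19 inhibition above a set limit at 5 µM in the primary screen, cut at about 50% in these data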;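 further: plate controls were negative control wells for no effect and 2.5 mM tranylcypromine positive control for full effect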
# CYP2C9 act = activators of human CYP2C9; AID 1024; activation factor at 5 µM; P11712; recombinant CYP2C9, luciferin-H conversion, luminescence; active compounds read high; factor 1 = untreated enzyme, 0 = blocked; 96,000 tested, 1.4% active;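 active means activation factor of 2 or more for CYP2C9 at a 5 µM dose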;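 further: 0 = sulfaphenazole-blocked wells and 1 = vehicle-only wells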
# CYP2C9 inh = human CYP2C9 inhibition. CYP2C9 Supersomes, luciferin-H conversion, luminescence. 96,000 tested, 20% active. AID 777. inhibition, % at 5 µM;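 active means blocking of liver enzyme CYP2C9 beyond about 50% at 5 µM, limit read from the data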
# Cav32 inh = blocks human Cav3.2 T-type calcium channel; Cav3.2-expressing cells, Fluo-4 calcium fluorescence FDSS; active compounds read low; B-score at 10 µM; 100,000 tested, 4% active; AID 449739;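 active means single-dose well whose peak fluorescence ratio is a statistical outlier from its plate by either plate-standardised score or position-corrected B-score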
# * marks the source's active call; other numbers are inactive results; . = no result given. Rows were chosen to be rich in hits. Some 27% of all compounds tested hit in one or more screens of this group.
SMILES,CYP2C19 activ,HIV Rev-RRE inh,CYP2C19 inh,CYP2C9 act,CYP2C9 inh,Cav32 inh
Cn1c(COc2ccccc2)nnc1SCc1nc2ccccc2[nH]1,0.6,1.3,35.3,0.9,6.2,0.184
CCn1cc(/C=C(/C#N)S(=O)(=O)c2ccccc2)cn1,0.7,3.4,31.1,3*,-203.9,1.12
O=C(NCc1ccco1)C1CCN(S(=O)(=O)c2cccc3cccnc23)CC1,0.6,.,37.8,1.4,-38.6,0.0995
CC(=O)Nc1c(C(=O)N2CCCCCC2)cnn1-c1ccccc1Cl,.,4.0,.,.,.,1.29
CN(C)/C=N/c1ncc(C(=O)c2ccc3ccccc3c2)s1,0.5,6.2,53.2*,2.3*,-127.9,-2.81
Cc1nn(-c2ccccc2)c(C)c1NC(=O)c1ccc(S(=O)(=O)N2CCCC2)cc1,0.9,5.0,12.2,0.4,57.3*,0.921
Nc1nnnn1/N=C/c1ccccn1,1.1,6.3,-5.1,1,-4.5,0.123
CCOC(=O)CNC(=O)C(CC(C)C)NC(=O)C1CCCCC1 (configuration not stated),1,7.9,2.3,1.1,-11.8,0.966
Cc1ccc(N2C(=O)C3C(C2=O)C(C(=O)c2ccc(Cl)cc2)N2CCCC32)cc1 (configuration not stated),1.1,62.3*,-6.5,1,3.5,-0.716
COc1ccc(OC)c(S(=O)(=O)Nc2cccnc2)c1,0.7,4.8,26.4,1,1.1,0.343
CC(OC(=O)c1cc2sccc2n1C)C(=O)NCc1ccc(F)cc1 (configuration not stated),0.2,8.5,78.5*,0.3,74.4*,-1.36
Cc1ccc2nc(-c3ccncc3)cc(-c3ccccc3)c2c1,0.8,6.5,17.0,0.6,36.1,-3.06
O=C(Cc1ccc(Cl)cc1Cl)OCC(=O)c1ccc[nH]1,0.9,9.6,13.7,0.7,34.4,-2.3
CCCCN1CNC(=S)N(c2cc(C)ccc2C)C1,0.3,-2.0,72.4*,0.9,9.4,0.341
COc1cccc(NC(=O)N2CCN(c3cccc(C)c3)C(C)C2)c1 (configuration not stated),0.4,4.0,58.7*,1.2,-16.3,-4.89*
Cc1snc(SCC(=O)c2ccc(Cl)cc2)c1C#N,0.6,8.9,41.9,0.7,27.9,-0.847
Cc1ccc(S(=O)(=O)N2CCC(C(=O)NNS(=O)(=O)c3ccc(Cl)cc3)CC2)cc1,0.9,11.0,8.0,1.3,-28.4,-1.93
N#Cc1ccc(N=c2ssnc2Cl)cc1,1,-0.5,3.1,0,97.3*,-1.16
CCc1ccccc1N1C[C@@]23C=C[C@@H](O2)C(C(=O)OCC(C)C)[C@H]3C1=O (some centres not stated),0.8,-4.1,15.5,1,-2.4,-0.286
CCN1CCN(C(=O)c2ccc3c(c2)N(Cc2ccc(F)cc2)C(=O)c2ccccc2S3=O)CC1 (configuration not stated),.,7.2,.,.,.,-7.15*
COc1cc(C)c(S(=O)(=O)N2CCOCC2)cc1C(C)C,0.5,1.9,52.7*,0.9,10.2,-1.55
CCCCCNC(=O)C(C)Sc1ccc(Cl)cc1 (configuration not stated),0.6,10.2,37.3,0.6,45.0,-0.719
CCN(C(=O)CSc1nc2ccccc2n1CCc1ccccc1)C1CCS(=O)(=O)C1 (configuration not stated),0.3,4.9,66.8*,1,-4.4,0.33
Cc1cc(Cl)ccc1Oc1cccc(C(=O)/C(C#N)=C/N(C)C)c1,0.3,1.2,69.5*,0.8,23.1,-0.124
CCNC(=S)NS(=O)(=O)c1ccc(Cl)cc1,1,4.2,3.8,0.8,16.8,-0.414
SMILES,CYP2C19 activ,HIV Rev-RRE inh,CYP2C19 inh,CYP2C9 act,CYP2C9 inh,Cav32 inh
Cc1cc(Nc2nc3c(c(=O)n(C)c(=O)n3C)n2C)n(-c2ccc(Cl)cc2)n1,1,.,2.5,0.6,43.1,0.176
COCCn1c(SCc2nnc(-c3ccccc3)o2)nc2sc3c(c2c1=O)CCC3,0.5,1.1,48.1,0.1,87.1*,-2.32
CC(=O)Nc1c2c(nn1-c1cccc(Cl)c1)CS(=O)C2 (configuration not stated),1,4.7,-3.7,1.1,-8.0,.
Cc1[nH]nc(-c2ccc(O)cc2O)c1Oc1ccccc1,0,.,100.4*,0,98.9*,-4.55*
O=C(Nc1ccccn1)C1(c2ccccc2)CCCC1,0.2,-0.7,80.9*,0.4,58.9*,0.525
CCc1nnc(NC(=O)C2CCCN2C(=O)NC2CCCCC2)s1 (configuration not stated),1,3.8,-2.5,0.9,6.1,-0.241
Cn1c(=O)oc2cc(S(=O)(=O)NCC3CCCO3)ccc21 (configuration not stated),.,53.2*,.,.,.,-0.178
C=CCc1cccc2cc(C(=O)NC(C)(C)C)c(=O)oc12,0.4,-1.4,64.7*,0.4,55.3*,0.153
O=C(c1cnc2c(c1)COc1ccc(Cl)cc1-2)c1ccccc1O,.,5.9,.,.,.,-0.526
COc1ccc(C2CC(=O)N3CN(Cc4ccco4)CSC3=C2C#N)cc1 (configuration not stated),0.9,4.8,8.8,0.8,20.4,0.295
O=C(CCCc1nc(-c2ccccc2)no1)NCc1cccnc1,0.8,.,20.8,0.7,31.1,1.3
COc1ccccc1CNC(=O)C1CCN(C(=O)N(C)C)CC1,1.1,6.1,-10.1,1.4,-39.8,-1.17
CCOC(=O)c1c(C)nc2sc(C(=O)Nc3ccc(C(C)=O)cc3)c(N)c2c1-c1ccc(OC)cc1,0.4,0.0,59.9*,0.4,62.2*,0.0357
COc1ccc(CN(C(=O)c2ccc(-c3ccccc3)[nH]2)C(C(=O)NCC2CCCO2)c2ccc(C)o2)cc1 (configuration not stated),0.4,-2.7,58.2*,0.5,45.6,.
O=C(CCCCn1c(=S)[nH]c2ccsc2c1=O)NCc1ccco1,0.7,0.1,32.6,0.3,66.9*,0.399
CCOc1ccc(-c2nc(-c3cccnc3)no2)cc1,.,-1.8,.,.,.,0.485
O=C(NCc1ccc(F)cc1)c1cc2sccc2n1Cc1ccc(F)cc1,.,2.8,.,.,.,-2.53
Cc1cc2c(cc1C)-c1nnnn1C(C)(C)C2,0.4,1.2,59.4*,1,3.9,0.00616
O=C(CSc1oc(-c2cccs2)nc1S(=O)(=O)c1ccccc1)NC1CCCCC1,0.8,-10.2,23.5,0.7,28.0,-3.15
CCOc1ccc(N(C(=O)/C=C/C(=O)Nc2cc(C)on2)C(C(=O)NC2CCCC2)c2ccccc2C)cc1 (configuration not stated),0.5,4.3,48.2,0.6,44.5,-5.38*
Cn1cc(-c2nnnn2-c2cccc(C(F)(F)F)c2)c(C(F)(F)F)n1,0,8.0,98.5*,0.6,41.8,.
COc1ccc(OC)c(-c2nnc(-c3ccc(C)o3)o2)c1,0.6,4.8,44.0,1,1.1,-0.00471
Cc1cc(Nc2cccc(F)c2)nc(-c2ccccc2O)n1,1,11.2,-2.8,1,-0.9,0.0235
Cn1c(SCC(=O)c2ccc(F)cc2)nc2cccnc21,0.2,7.5,85.0*,1.1,-14.8,0.0315

# Compound activity as filed in PubChem BioAssay.
